Data reported in ChEMBL document CHEMBL1152452, “Modifications incorporated in CpG motifs of oligodeoxynucleotides lead to antagonist activity of toll-like receptors 7 and 9” (2009).
The source made the active and inactive calls. No cut-off for these calls is given here.

What was measured:
[1] = test system: J774; test: Inhibition of 5'-CTATCTGACGTTCTCTGT-3'-activated NF-kappaB activity in mouse J774 cells at 2.5 ug/ml after 1 hr by EMSA; assay type: cell-based
Method in brief: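 J774 murine macrophages were grown in DMEM with 10% FBS and antibiotics, plated at 5 × 10^6 cells/well, and co-incubated for 1 h with the agonist ODN (0.5 µg/mL) and test ODN (2.5 µg/mL). Nuclear extracts were prepared and NF-κB binding was analysed by EMSA on native polyacrylamide gels with autoradiography.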

[2] = test system: Mus musculus; test: Immunostimulatory activity in C57BL/6 mouse assessed as induction of TNFalpha level in serum at 2 mg/kg, sc after 2 hrs by Luminex multiplex assay; assay type: functional, organism-based; design: dose 2 mg/kg
Method in brief: (§1)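 Female C57BL/6 mice, 5–6 weeks old, n = 3, received a single 2 mg/kg subcutaneous ODN injection in the right flank. Blood was taken by retro-orbital bleeding 2 h later. Naive mice served as baseline. Representative of three experiments.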

[3] = test system: Mus musculus; test: Immunostimulatory activity in C57BL/6 mouse assessed as induction of IL10 level in serum at 2 mg/kg, sc after 2 hrs by Luminex multiplex assay; assay type: functional, organism-based; design: dose 2 mg/kg; method in brief: as §1
[4] = test system: Mus musculus; test: Immunostimulatory activity in C57BL/6 mouse assessed as inhibition of 5'-CTATCTGACGTTCTCTGT-3'-induced MIP-1alpha production in serum at 2 mg/kg, sc administered 24 hrs prior to 5'-CTATCTGACGTTCTCTGT-3' challenge measured after 2 hrs by Luminex multiplex assay; assay type: functional, organism-based; design: dose 2 mg/kg
Method in brief: (§2)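 C57BL/6 mice received 2 mg/kg ODN sc in one flank. After 24 h, the TLR9 agonist ODN was given at 0.5 mg/kg sc in the opposite flank. Blood was drawn 2 h later and serum cytokines/chemokines were quantified by Luminex multiplex assay. Percent inhibition was taken against the agonist alone. Representative of three experiments.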

[5] = test system: Splenocyte; test: Immunostimulatory activity in C57BL/6 mouse splenocytes assessed as induction of IL6 secretion at 2 to 10 ug/ml after 24 hrs by sandwich ELISA; assay type: functional, cell-based
Method in brief: (§3)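 C57BL/6 splenocytes (mice 5–8 weeks) at 5 × 10^6 cells/mL in RPMI complete medium. ODNs dissolved in PBS were added and the cells incubated at 37 °C for 24 h. Supernatant IL-12 or IL-6 was measured by sandwich ELISA. Runs were done two or three times, in duplicate per concentration.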

[6] = test system: Mus musculus; test: Immunostimulatory activity in C57BL/6 mouse assessed as inhibition of 5'-CTATCTGACGTTCTCTGT-3'-induced MCP1 production in serum at 2 mg/kg, sc administered 24 hrs prior to 5'-CTATCTGACGTTCTCTGT-3' challenge measured after 2 hrs by Luminex multiplex assay; assay type: functional, organism-based; design: dose 2 mg/kg; method in brief: as §2
[7] = test system: Mus musculus; test: Immunostimulatory activity in C57BL/6 mouse assessed as induction of IL12 level in serum at 2 mg/kg, sc after 2 hrs by sandwich ELISA; assay type: functional, organism-based; design: dose 2 mg/kg; method in brief: as §1
[8] = test system: Splenocyte; test: Immunostimulatory activity in C57BL/6 mouse splenocytes assessed as induction of IL12 secretion at 2 to 10 ug/ml after 24 hrs by sandwich ELISA; assay type: functional, cell-based; method in brief: as §3
[9] = molecular target: T1, Toll-like receptor 9 (Mus musculus) (UniProt Q9EQU3); test: Activation of mouse TLR9 expressed in HEK293 cells assessed as NF-kappaB level at 1 ug/mL after 18 hrs by reporter gene assay; assay type: cell-based
T1 sequence (whole entry): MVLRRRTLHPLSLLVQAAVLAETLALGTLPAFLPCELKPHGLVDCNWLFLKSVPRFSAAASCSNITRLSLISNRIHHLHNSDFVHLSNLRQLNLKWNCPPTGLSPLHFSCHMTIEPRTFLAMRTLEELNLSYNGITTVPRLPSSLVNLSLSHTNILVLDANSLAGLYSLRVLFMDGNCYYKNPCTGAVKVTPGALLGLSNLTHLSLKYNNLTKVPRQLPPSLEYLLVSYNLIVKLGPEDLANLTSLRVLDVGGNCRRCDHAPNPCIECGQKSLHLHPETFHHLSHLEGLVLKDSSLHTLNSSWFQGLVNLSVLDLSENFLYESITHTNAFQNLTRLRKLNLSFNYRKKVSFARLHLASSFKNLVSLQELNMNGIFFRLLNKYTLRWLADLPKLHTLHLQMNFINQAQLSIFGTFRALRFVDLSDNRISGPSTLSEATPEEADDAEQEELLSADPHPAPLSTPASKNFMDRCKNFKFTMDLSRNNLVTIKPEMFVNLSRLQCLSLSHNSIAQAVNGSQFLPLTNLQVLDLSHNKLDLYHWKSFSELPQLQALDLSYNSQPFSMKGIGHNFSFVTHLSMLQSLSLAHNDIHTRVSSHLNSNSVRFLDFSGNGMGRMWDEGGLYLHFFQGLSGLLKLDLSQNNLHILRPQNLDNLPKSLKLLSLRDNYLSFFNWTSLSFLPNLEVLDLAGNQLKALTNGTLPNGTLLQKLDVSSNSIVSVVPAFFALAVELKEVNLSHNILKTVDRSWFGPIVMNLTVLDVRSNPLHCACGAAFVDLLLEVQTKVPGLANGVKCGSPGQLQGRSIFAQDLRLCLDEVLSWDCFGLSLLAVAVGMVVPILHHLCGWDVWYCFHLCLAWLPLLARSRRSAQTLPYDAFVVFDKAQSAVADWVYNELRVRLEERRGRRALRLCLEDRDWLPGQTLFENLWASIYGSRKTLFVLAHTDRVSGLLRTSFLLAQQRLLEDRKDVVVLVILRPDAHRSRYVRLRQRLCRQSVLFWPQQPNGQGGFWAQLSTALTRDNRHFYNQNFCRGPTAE
Method in brief: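 HEK293 cells stably expressing mouse TLR9 were transiently transfected with a SEAP reporter for 6 h, then stimulated with ODN at 0.1, 0.3 or 1 μg/mL for 18 h. Reporter expression is given as fold change in NF-κB activity over medium. Representative of two independent experiments.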

SMILES	Activity [1]	Activity [2]	Activity [3]	Activity [4]	Activity [5]	Activity [6]	Activity [7]	Activity [8]	Activity [9]
Cc1cn([C@@H]2O[C@H](COP(=O)(S)O[C@H]3C[C@H](n4ccc(N)nc4=O)O[C@@H]3COP(=O)(S)O[C@H]3C[C@H](n4cc(C)c(=O)[nH]c4=O)O[C@@H]3COP(=O)(S)O[C@H]3C[C@H](n4ccc(N)nc4=O)O[C@@H]3COP(=O)(S)O[C@H]3C[C@H](n4cc(C)c(=O)[nH]c4=O)O[C@@H]3COP(=O)(S)O[C@H]3C[C@H](n4cc(C)c(=O)[nH]c4=O)O[C@@H]3COP(=O)(S)O[C@H]3C[C@H](n4cnc5c(=O)[nH]c(N)nc54)O[C@@H]3COP(=O)(S)O[C@H]3C[C@H](n4ccc(N)nc4=O)O[C@@H]3COP(=O)(S)O[C@H]3C[C@H](n4cnc5c(N)ncnc54)O[C@@H]3COP(=O)(S)O[C@H]3C[C@H](n4cnc5c(=O)[nH]c(N)nc54)O[C@@H]3COP(=O)(S)O[C@H]3C[C@H](n4cc(C)c(=O)[nH]c4=O)O[C@@H]3COP(=O)(S)O[C@H]3C[C@H](n4ccc(N)nc4=O)O[C@@H]3COP(=O)(S)O[C@H]3C[C@H](n4cc(C)c(=O)[nH]c4=O)O[C@@H]3COP(=O)(S)O[C@H]3C[C@H](n4cnc5c(N)ncnc54)O[C@@H]3COP(=O)(S)O[C@H]3C[C@H](n4cc(C)c(=O)[nH]c4=O)O[C@@H]3COP(=O)(S)O[C@@H]3C[C@@H](n4ccc(N)nc4=O)O[C@H]3CO)[C@@H](OP(=O)(S)OC[C@H]3O[C@@H](n4cnc5c(=O)[nH]c(N)nc54)C[C@@H]3OP(=O)(S)OC[C@H]3O[C@@H](n4cc(C)c(=O)[nH]c4=O)C[C@@H]3O)[C@H]2O)c(=O)[nH]c1=O (some centres not stated)	Active	inactive	inactive	Active	Active	Active	inactive	Active	inactive
CO[C@@H]1[C@H](OP(=O)(S)OC[C@H]2O[C@@H](n3cnc4c(=O)[nH]c(N)nc43)C[C@@H]2OP(=O)(S)OC[C@H]2O[C@@H](n3cc(C)c(=O)[nH]c3=O)C[C@@H]2OP(=O)(S)OC[C@H]2O[C@@H](n3cc(C)c(=O)[nH]c3=O)C[C@@H]2OP(=O)(S)OC[C@H]2O[C@@H](n3ccc(N)nc3=O)C[C@@H]2OP(=O)(S)OC[C@H]2O[C@@H](n3cc(C)c(=O)[nH]c3=O)C[C@@H]2OP(=O)(S)OC[C@H]2O[C@@H](n3ccc(N)nc3=O)C[C@@H]2OP(=O)(S)OC[C@H]2O[C@@H](n3cc(C)c(=O)[nH]c3=O)C[C@@H]2OP(=O)(S)OC[C@H]2O[C@@H](n3cnc4c(=O)[nH]c(N)nc43)C[C@@H]2OP(=O)(S)OC[C@H]2O[C@@H](n3cc(C)c(=O)[nH]c3=O)C[C@@H]2O)[C@@H](COP(=O)(S)O[C@H]2C[C@H](n3cnc4c(N)ncnc43)O[C@@H]2COP(=O)(S)O[C@H]2C[C@H](n3cnc4c(=O)[nH]c(N)nc43)O[C@@H]2COP(=O)(S)O[C@H]2C[C@H](n3cc(C)c(=O)[nH]c3=O)O[C@@H]2COP(=O)(S)O[C@H]2C[C@H](n3ccc(N)nc3=O)O[C@@H]2COP(=O)(S)O[C@H]2C[C@H](n3cc(C)c(=O)[nH]c3=O)O[C@@H]2COP(=O)(S)O[C@H]2C[C@H](n3cnc4c(N)ncnc43)O[C@@H]2COP(=O)(S)O[C@H]2C[C@H](n3cc(C)c(=O)[nH]c3=O)O[C@@H]2COP(=O)(S)O[C@H]2C[C@H](n3ccc(N)nc3=O)O[C@@H]2CO)O[C@H]1n1ccc(N)nc1=O (some centres not stated)	Active	inactive	inactive	Active	Active	Active	inactive	Active	inactive
CO[C@@H]1[C@H](OP(=O)(S)OC[C@H]2O[C@@H](n3cc(C)c(=O)[nH]c3=O)C[C@@H]2OP(=O)(S)OC[C@H]2O[C@@H](n3cc(C)c(=O)[nH]c3=O)C[C@@H]2OP(=O)(S)OC[C@H]2O[C@@H](n3ccc(N)nc3=O)C[C@@H]2OP(=O)(S)OC[C@H]2O[C@@H](n3cc(C)c(=O)[nH]c3=O)C[C@@H]2OP(=O)(S)OC[C@H]2O[C@@H](n3ccc(N)nc3=O)C[C@@H]2OP(=O)(S)OC[C@H]2O[C@@H](n3cc(C)c(=O)[nH]c3=O)C[C@@H]2OP(=O)(S)OC[C@H]2O[C@@H](n3cnc4c(=O)[nH]c(N)nc43)C[C@@H]2OP(=O)(S)OC[C@H]2O[C@@H](n3cc(C)c(=O)[nH]c3=O)C[C@@H]2O)[C@@H](COP(=O)(S)O[C@H]2C[C@H](n3ccc(N)nc3=O)O[C@@H]2COP(=O)(S)O[C@H]2C[C@H](n3cnc4c(N)ncnc43)O[C@@H]2COP(=O)(S)O[C@H]2C[C@H](n3cnc4c(=O)[nH]c(N)nc43)O[C@@H]2COP(=O)(S)O[C@H]2C[C@H](n3cc(C)c(=O)[nH]c3=O)O[C@@H]2COP(=O)(S)O[C@H]2C[C@H](n3ccc(N)nc3=O)O[C@@H]2COP(=O)(S)O[C@H]2C[C@H](n3cc(C)c(=O)[nH]c3=O)O[C@@H]2COP(=O)(S)O[C@H]2C[C@H](n3cnc4c(N)ncnc43)O[C@@H]2COP(=O)(S)O[C@H]2C[C@H](n3cc(C)c(=O)[nH]c3=O)O[C@@H]2COP(=O)(S)O[C@H]2C[C@H](n3ccc(N)nc3=O)O[C@@H]2CO)O[C@H]1n1cnc2c(=O)[nH]c(N)nc21 (some centres not stated)	Active	inactive	inactive	Active	Active	Active	inactive	Active	inactive
